Data as given in ChEMBL document CHEMBL3621107, “Ring fusion strategy for synthesis and lead optimization of sulfur-substituted anthra[1,2-c][1,2,5]thiadiazole-6,11-dione derivatives as promising scaffold of antitumor agents” (Eur J Med Chem, 2015).

Assays:
CAKI-1 = test: Cytotoxicity against human Caki1 cells assessed as cell growth at 10 uM after 48 hrs by SRB assay relative to control; assay type: functional; conditions: CAKI-1, 48 h, read-out: Activity
Summary of the method: (§1)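 First-stage NCI-60 screen by the NCI Developmental Therapeutics Program. Each compound was tested once at a single concentration of 10 μM against the 60-cell-line panel. Growth percentage was reported for each cell line.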

COLO 205 = test: Cytotoxicity against human COLO205 cells assessed as cell growth at 10 uM after 48 hrs by SRB assay relative to control; assay type: functional; conditions: COLO 205, 48 h, read-out: Activity; summary of the method: as §1
MDA-MB-468 = test: Cytotoxicity against human MDA-MB-468 cells assessed as cell growth at 10 uM after 48 hrs by SRB assay relative to control; assay type: functional; conditions: MDA-MB-468, 48 h, read-out: Activity
Summary of the method: (§2)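 First-stage NCI DTP one-dose screen against the 60 human tumour cell line panel. Compounds were tested at a single 10 μM level, and results are given as growth percentage.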

BT-549 = test: Cytotoxicity against human BT549 cells assessed as cell growth at 10 uM after 48 hrs by SRB assay relative to control; assay type: functional; conditions: BT-549, 48 h, read-out: Activity; summary of the method: as §1
UO-31 = test: Cytotoxicity against human UO31 cells assessed as cell growth at 10 uM after 48 hrs by SRB assay relative to control; assay type: functional; conditions: UO-31, 48 h, read-out: Activity
Summary of the method: (§3)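 NCI-60 one-dose screen run by NCI DTP: each cell line exposed to a single 10 µM dose, and percentage growth recorded against untreated growth.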

UACC-257 = test: Cytotoxicity against human UACC257 cells assessed as cell growth at 10 uM after 48 hrs by SRB assay relative to control; assay type: functional; conditions: UACC-257, 48 h, read-out: Activity; summary of the method: as §3
[1] = Cytotoxicity against human Hs578T cells assessed as cell growth at 10 uM after 48 hrs by SRB assay relative to control; assay type: functional; conditions: Hs-578T, read-out: Activity; summary of the method: as §1
OVCAR-4 = test: Cytotoxicity against human OVCAR4 cells assessed as cell growth at 10 uM after 48 hrs by SRB assay relative to control; assay type: functional; conditions: OVCAR-4, 48 h, read-out: Activity; summary of the method: as §2
TK-10 = test: Cytotoxicity against human TK10 cells assessed as cell growth at 10 uM after 48 hrs by SRB assay relative to control; assay type: functional; conditions: TK-10, 48 h, read-out: Activity; summary of the method: as §3
UACC-62 = test: Cytotoxicity against human UACC62 cells assessed as cell growth at 10 uM after 48 hrs by SRB assay relative to control; assay type: functional; conditions: UACC-62, 48 h, read-out: Activity; summary of the method: as §3
CCRF-CEM = test: Cytotoxicity against human CCRF-CEM cells assessed as cell growth at 10 uM after 48 hrs by SRB assay relative to control; assay type: functional; conditions: read-out: Activity; summary of the method: as §1
LOX IMVI = test: Cytotoxicity against human LOXIMVI cells assessed as cell growth at 10 uM after 48 hrs by SRB assay relative to control; assay type: functional; conditions: read-out: Activity; summary of the method: as §1
NCI-H322M = test: Cytotoxicity against human NCI-H322M cells assessed as cell growth at 10 uM after 48 hrs by SRB assay relative to control; assay type: functional; conditions: read-out: Activity; summary of the method: as §2
Malme-3M = test: Cytotoxicity against human MALME-3M cells assessed as cell growth at 10 uM after 48 hrs by SRB assay relative to control; assay type: functional; conditions: read-out: Activity; summary of the method: as §1
NCI-H460 = test: Cytotoxicity against human NCI-H460 cells assessed as cell growth at 10 uM after 48 hrs by SRB assay relative to control; assay type: functional; conditions: NCI-H460, 48 h, read-out: Activity; summary of the method: as §2
SNB-75 = test: Cytotoxicity against human SNB75 cells assessed as cell growth at 10 uM after 48 hrs by SRB assay relative to control; assay type: functional; conditions: SNB-75, 48 h, read-out: Activity; summary of the method: as §3
T47D = test: Cytotoxicity against human T47D cells assessed as cell growth at 10 uM after 48 hrs by SRB assay relative to control; assay type: functional; conditions: read-out: Activity; summary of the method: as §3
OVCAR-5 = test: Cytotoxicity against human OVCAR5 cells after 48 hrs by SRB assay; assay type: functional; conditions: OVCAR-5, 48 h
Summary of the method: (§4)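 Second-stage NCI-60 panel run by the NCI Developmental Therapeutics Program, covering nine tumour subpanels. Five concentrations were tested: 0.01, 0.1, 1, 10 and 100 μM. Percentage growth at each level was plotted against log10 drug concentration. GI50, TGI and LC50 were read from these dose-response curves. Subpanel MID values were divided into the full-panel MID to give selectivity ratios.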

SF-539 = test: Cytotoxicity against human SF539 cells assessed as cell growth at 10 uM after 48 hrs by SRB assay relative to control; assay type: functional; conditions: SF-539, 48 h, read-out: Activity; summary of the method: as §2
DU-145 = test: Cytotoxicity against human DU145 cells assessed as cell growth at 10 uM after 48 hrs by SRB assay relative to control; assay type: functional; conditions: DU-145, 48 h, read-out: Activity; summary of the method: as §1
NCI-H23 = test: Cytotoxicity against human NCI-H23 cells assessed as cell growth at 10 uM after 48 hrs by SRB assay relative to control; assay type: functional; conditions: NCI-H23, 48 h, read-out: Activity; summary of the method: as §2
IGROV-1 = test: Cytotoxicity against human IGROV1 cells assessed as cell growth at 10 uM after 48 hrs by SRB assay relative to control; assay type: functional; conditions: IGROV-1, 48 h, read-out: Activity; summary of the method: as §1
SR = test: Cytotoxicity against human SR cells assessed as cell growth at 10 uM after 48 hrs by SRB assay relative to control; assay type: functional; conditions: read-out: Activity; summary of the method: as §3
MOLT-4 = test: Cytotoxicity against human MOLT4 cells assessed as cell growth at 10 uM after 48 hrs by SRB assay relative to control; assay type: functional; conditions: MOLT-4, 48 h, read-out: Activity; summary of the method: as §2
MCF7 = test: Cytotoxicity against human MCF7 cells assessed as cell growth at 10 uM after 48 hrs by SRB assay relative to control; assay type: functional; conditions: MCF7, 48 h, read-out: Activity; summary of the method: as §1
NCI-H522 = test: Cytotoxicity against human NCI-H522 cells assessed as cell growth at 10 uM after 48 hrs by SRB assay relative to control; assay type: functional; conditions: NCI-H522, 48 h, read-out: Activity; summary of the method: as §2
[2] = Cytotoxicity against human EKVX cells assessed as cell growth at 10 uM after 48 hrs by SRB assay relative to control; assay type: functional; conditions: read-out: Activity; summary of the method: as §1
HCC 2998 = test: Cytotoxicity against human HCC2998 cells assessed as cell growth at 10 uM after 48 hrs by SRB assay relative to control; assay type: functional; conditions: HCC 2998, 48 h, read-out: Activity; summary of the method: as §1
SK-MEL-5 = test: Cytotoxicity against human SK-MEL-5 cells assessed as cell growth at 10 uM after 48 hrs by SRB assay relative to control; assay type: functional; conditions: SK-MEL-5, 48 h, read-out: Activity; summary of the method: as §2
HCT-116 = test: Cytotoxicity against human HCT116 cells assessed as cell growth at 10 uM after 48 hrs by SRB assay relative to control; assay type: functional; conditions: HCT-116, 48 h, read-out: Activity; summary of the method: as §1
PC-3 = test: Cytotoxicity against human PC3 cells after 48 hrs by SRB assay; assay type: functional, cell-based; conditions: PC-3, 48 h; summary of the method: as §4
HOP-92 = test: Cytotoxicity against human HOP92 cells assessed as cell growth at 10 uM after 48 hrs by SRB assay relative to control; assay type: functional; conditions: HOP-92, 48 h, read-out: Activity; summary of the method: as §1

Row | SMILES | growth at 10 µM (CAKI-1) | growth at 10 µM (COLO 205) | growth at 10 µM (MDA-MB-468) | growth at 10 µM (BT-549) | growth at 10 µM (UO-31) | growth at 10 µM (UACC-257) | growth at 10 µM [1] | growth at 10 µM (OVCAR-4) | growth at 10 µM (TK-10) | growth at 10 µM (UACC-62) | growth at 10 µM (CCRF-CEM) | growth at 10 µM (LOX IMVI) | growth at 10 µM (NCI-H322M) | growth at 10 µM (Malme-3M) | growth at 10 µM (NCI-H460) | growth at 10 µM (SNB-75) | growth at 10 µM (T47D) | growth at 10 µM (SF-539) | growth at 10 µM (DU-145) | growth at 10 µM (NCI-H23) | further results
1 | CC(C)Sc1cc2c(c3nsnc13)C(=O)c1ccccc1C2=O | -5.68% | 102% | -78.8% | 10.8% | -28.4% | -91.7% | -9.16% | -100% | 30.3% | -57.1% | -45% | -21.6% | -0.8% | -86% | 4.92% | 9.12% | -24.4% | -47% | 6.66% | -42.2% | GI50 (OVCAR-5): 2.07 µM; LC50 (OVCAR-5): 7.94 µM; TGI (OVCAR-5): 4.05 µM; growth at 10 µM (IGROV-1): -32.9%; growth at 10 µM (SR): -48%; growth at 10 µM (MOLT-4): -54.6%; growth at 10 µM (MCF7): -68.8%; growth at 10 µM (NCI-H522): -59.5%; growth at 10 µM [2]: -6.58%; growth at 10 µM (HCC 2998): 21%; growth at 10 µM (SK-MEL-5): -99.2%; growth at 10 µM (HCT-116): -36.7%; IC50 (PC-3): 3.69 µM
2 | O=C1c2ccccc2C(=O)c2c1cc(Cl)c1nsnc21 | 96.5% | 99.1% | -88.3% | 102% | 80.2% | 76.1% | 72.5% | -75% | 134% | 72.9% | -41.8% | 10.2% | 108% | 97.1% | 100% | 85.2% | -54.6% | 109% | 97% | 75% | growth at 10 µM (HOP-92): -52.2%; growth at 10 µM (IGROV-1): 52.5%; growth at 10 µM (SR): -23.9%; growth at 10 µM (MOLT-4): -34.1%; growth at 10 µM (MCF7): 65.4%; growth at 10 µM (NCI-H522): 89.5%; growth at 10 µM [2]: 82.2%; growth at 10 µM (HCC 2998): 106%; growth at 10 µM (SK-MEL-5): 72.5%; growth at 10 µM (HCT-116): 48.1%; IC50 (PC-3): 13.5 µM
